Assay results: ChEMBL document CHEMBL3244414, “Structure-activity relationships among the O-acyl derivatives of leucomycin. Correlation of minimal inhibitory concentrations with binding to Escherichia coli ribosomes” (J Med Chem, 1977)
In brackets after ≈: the same amount, converted by molar mass.

What was measured:
[1] = tested on: Staphylococcus aureus; assay: Antimicrobial activity against Staphylococcus aureus ATCC 6538P by agar dilution method; type: functional
Summary of the method: (§1)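 Read-out is the minimal inhibitory concentration, found by agar dilution against the named strain.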

[2] = tested on: Bacillus spizizenii; assay: Antimicrobial activity against Bacillus subtilis ATCC 6633 by agar dilution method; type: functional; summary of the method: as §1
[3] = tested on: Klebsiella pneumoniae; assay: Antimicrobial activity against Klebsiella pneumoniae ATCC 10031 by agar dilution method; type: functional; summary of the method: as §1
[4] = target: Bacterial 70S ribosome (Bacteria) (UniProt P0A7V0+P60723+P0AG67+P0A7R5+P0A7R9+P0A7S3+P0A7S9+P0AG59+P0ADZ4+P0A7T3+P0AG63+P0A7T7+P0A7U3+P0A7U7+P68679+P0A7V3+P0A7V8+P0A7W1+P02358+P02359+P0A7W7+P0A7X3+P0A7J3+P0A7J7+P0AA10+P0ADY3+P02413+P0ADY7+P0AG44+P0C018+P0A7K6+P0A7L0+P0A7L3+P0AG48+P61175+P0ADZ0+P60624+P68919+P0A7L8+P0A7M2+P0A7M6+P60422+P0AG51+P0A7N1+P0A7M9+P0A7N4+P0A7N9+P0A7P5+P0A7Q1+Q2EEQ2+P0A7Q6+P60438+P62399+P0AG55+P0A7K2); assay: (§2) Displacement of [14C]erythromycin from Escherichia coli ribosomes after 30 mins by scintillation spectrometer analysis
Summary of the method: (§3)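 NH4Cl-washed E. coli ribosomes with [14C]erythromycin A and varied competitor concentrations in 0.01 M Tris-HCl pH 7.2, 0.1 M KCl, 0.004 M MgCl2, 0.01 M NH4Cl. Incubated 30 min at 24 °C, stopped by dilution in cold Tris/KCl/MgCl2 buffer, membrane-filtered, washed three times, dried, scintillation counted. Reports the concentration giving 50% inhibition of binding.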

[5] = target: Bacterial 70S ribosome; assay: as §2; summary of the method: as §3
[6] = Staphylococcus aureus, ATCC 6538P, read-out: MIC
[7] = Bacillus spizizenii, ATCC 6633, read-out: MIC
[8] = Klebsiella pneumoniae, ATCC 10031, read-out: MIC

| Compound | MIC [1, 6] [mg/L] | MIC [2, 7] [mg/L] | MIC [3, 8] [mg/L] | pK50 [4] | IC50 [5] [µM] | MIC [1] [mg/L] | MIC [2] [mg/L] | MIC [3] [mg/L] |
| --- | --- | --- | --- | --- | --- | --- | --- | --- |
| CCCC(=O)O[C@H]1[C@H](C)O[C@@H](O[C@H]2[C@H](N(C)C)[C@@H](OC(C)=O)[C@H](O[C@H]3[C@@H](CC=O)C[C@@H](C)[C@@H](O)/C=C/C=C/C[C@@H](C)OC(=O)C[C@@H](OC(C)=O)[C@@H]3OC)O[C@@H]2C)C[C@@]1(C)O | 0.8 (≈ 0.935 µM) | 0.8 (≈ 0.935 µM) | 100 (≈ 117 µM) | 4.7 | 20.9 |  |  |  |
| CO[C@@H]1[C@@H](O[C@@H]2O[C@H](C)[C@@H](O[C@H]3C[C@@](C)(O)[C@@H](OC(=O)CC(C)C)[C@H](C)O3)[C@H](N(C)C)[C@H]2O)[C@@H](CC=O)C[C@@H](C)[C@@H](OC(=O)CCC(=O)O)/C=C/C=C/C[C@@H](C)OC(=O)C[C@H]1OC(C)=O | 3.1 (≈ 3.34 µM) | 3.1 (≈ 3.34 µM) | 100 (≈ 108 µM) | 5.5 | 3.4 |  |  |  |
| CCC(=O)O[C@H]1/C=C/C=C/C[C@@H](C)OC(=O)C[C@@H](OC(C)=O)[C@H](OC)[C@@H](O[C@@H]2O[C@H](C)[C@@H](O[C@H]3C[C@@](C)(O)[C@@H](OC(=O)CC(C)C)[C@H](C)O3)[C@H](N(C)C)[C@H]2O)[C@@H](CC=O)C[C@H]1C | 3.1 (≈ 3.51 µM) | 0.4 (≈ 0.452 µM) | 100 (≈ 113 µM) | 5.7 | 1.9 |  |  |  |
| CO[C@@H]1[C@@H](O[C@@H]2O[C@H](C)[C@@H](O[C@H]3C[C@@](C)(O)[C@@H](OC(=O)CC(C)C)[C@H](C)O3)[C@H](N(C)C)[C@H]2O)[C@@H](CC=O)C[C@@H](C)[C@@H](OC(=O)CCl)/C=C/C=C/C[C@@H](C)OC(=O)C[C@H]1OC(C)=O | 0.8 (≈ 0.884 µM) | 0.4 (≈ 0.442 µM) | 50 (≈ 55.3 µM) | 5.8 | 1.7 |  |  |  |
| CO[C@@H]1[C@@H](O[C@@H]2O[C@H](C)[C@@H](O[C@H]3C[C@@](C)(O)[C@@H](OC(C)=O)[C@H](C)O3)[C@H](N(C)C)[C@H]2O)[C@@H](CC=O)C[C@@H](C)[C@@H](O)/C=C/C=C/C[C@@H](C)OC(=O)C[C@H]1OC(C)=O | 3.1 (≈ 3.94 µM) | 6.3 (≈ 8.02 µM) | 100 (≈ 127 µM) | 5.2 | 6.7 |  |  |  |
| CO[C@@H]1[C@@H](O[C@@H]2O[C@H](C)[C@@H](O[C@H]3C[C@@](C)(O)[C@@H](OC(C)=O)[C@H](C)O3)[C@H](N(C)C)[C@H]2O)[C@@H](CC=O)C[C@@H](C)[C@@H](OC(C)=O)/C=C/C=C/C[C@@H](C)OC(=O)C[C@H]1O | 6.3 (≈ 8.02 µM) | 3.1 (≈ 3.94 µM) | 50 (≈ 63.6 µM) | 5.7 | 2.1 |  |  |  |
| CO[C@@H]1[C@@H](O[C@@H]2O[C@H](C)[C@@H](O[C@H]3C[C@@](C)(O)[C@@H](OC(=O)CC(C)C)[C@H](C)O3)[C@H](N(C)C)[C@H]2O)[C@@H](CC=O)C[C@@H](C)[C@@H](O)/C=C/C=C/C[C@@H](C)OC(=O)C[C@H]1O (stereo in doubt; 2) [KITASAMYCIN] |  |  |  | 6 | 1 | 1.6 (≈ 2.04 µM) | 0.4 (≈ 0.509 µM) | 25 (≈ 31.8 µM) |
| CCCC(=O)O[C@H]1[C@H](C)O[C@@H](O[C@H]2[C@H](N(C)C)[C@@H](OC(=O)CC)[C@H](O[C@H]3[C@@H](CC=O)C[C@@H](C)[C@@H](O)/C=C/C=C/C[C@@H](C)OC(=O)C[C@@H](OC(C)=O)[C@@H]3OC)O[C@@H]2C)C[C@@]1(C)O | 1.6 (≈ 1.84 µM) | 0.8 (≈ 0.919 µM) | 25 (≈ 28.7 µM) | 4.8 | 17.8 |  |  |  |
| CO[C@@H]1[C@@H](O[C@@H]2O[C@H](C)[C@@H](O[C@H]3C[C@@](C)(O)[C@@H](OC(=O)CC(C)C)[C@H](C)O3)[C@H](N(C)C)[C@H]2O)[C@@H](CC=O)C[C@@H](C)[C@@H](OC(=O)C(Cl)Cl)/C=C/C=C/C[C@@H](C)OC(=O)C[C@H]1OC(C)=O | 1.6 (≈ 1.7 µM) | 0.8 (≈ 0.852 µM) | 50 (≈ 53.3 µM) | 5.9 | 1.4 |  |  |  |
| CCCC(=O)O[C@H]1[C@H](C)O[C@@H](O[C@H]2[C@H](N(C)C)[C@@H](OC(=O)CCC(=O)O)[C@H](O[C@H]3[C@@H](CC=O)C[C@@H](C)[C@@H](OC(C)=O)/C=C/C=C/C[C@@H](C)OC(=O)C[C@@H](O)[C@@H]3OC)O[C@@H]2C)C[C@@]1(C)O | 1.6 (≈ 1.75 µM) | 1.6 (≈ 1.75 µM) | 25 (≈ 27.4 µM) | 5.5 | 3.3 |  |  |  |
| CCCC(=O)O[C@H]1[C@H](C)O[C@@H](O[C@H]2[C@H](N(C)C)[C@@H](OC(=O)CCC(=O)O)[C@H](O[C@H]3[C@@H](CC=O)C[C@@H](C)[C@@H](O)/C=C/C=C/C[C@@H](C)OC(=O)C[C@@H](O)[C@@H]3OC)O[C@@H]2C)C[C@@]1(C)O | 1.6 (≈ 1.83 µM) | 0.8 (≈ 0.917 µM) | 100 (≈ 115 µM) | 5.7 | 1.9 |  |  |  |
| CCCC(=O)O[C@H]1[C@H](C)O[C@@H](O[C@H]2[C@H](N(C)C)[C@@H](O)[C@H](O[C@H]3[C@@H](CC=O)C[C@@H](C)[C@@H](OC(=O)C(Cl)Cl)/C=C/C=C/C[C@@H](C)OC(=O)C[C@@H](O)[C@@H]3OC)O[C@@H]2C)C[C@@]1(C)O | 1.6 (≈ 1.81 µM) | 1.6 (≈ 1.81 µM) | 25 (≈ 28.3 µM) | 5.9 | 1.3 |  |  |  |
| CCCC(=O)O[C@H]1/C=C/C=C/C[C@@H](C)OC(=O)C[C@@H](OC(C)=O)[C@H](OC)[C@@H](O[C@@H]2O[C@H](C)[C@@H](O[C@H]3C[C@@](C)(O)[C@@H](OC(=O)CC(C)C)[C@H](C)O3)[C@H](N(C)C)[C@H]2O)[C@@H](CC=O)C[C@H]1C | 3.1 (≈ 3.45 µM) | 1.6 (≈ 1.78 µM) | 100 (≈ 111 µM) | 5.7 | 1.9 |  |  |  |
| CCCC(=O)O[C@H]1[C@H](C)O[C@@H](O[C@H]2[C@H](N(C)C)[C@@H](O)[C@H](O[C@H]3[C@@H](CC=O)C[C@@H](C)[C@@H](O)/C=C/C=C/C[C@@H](C)OC(=O)C[C@@H](O)[C@@H]3OC)O[C@@H]2C)C[C@@]1(C)O | 0.4 (≈ 0.518 µM) | 0.8 (≈ 1.04 µM) | 12.5 (≈ 16.2 µM) | 6 | 1.1 |  |  |  |
| CO[C@@H]1[C@@H](O[C@@H]2O[C@H](C)[C@@H](O[C@H]3C[C@@](C)(O)[C@@H](OC(=O)CC(C)C)[C@H](C)O3)[C@H](N(C)C)[C@H]2OC(C)=O)[C@@H](CC=O)C[C@@H](C)[C@@H](OC(C)=O)/C=C/C=C/C[C@@H](C)OC(=O)C[C@H]1OC(C)=O | 1.6 (≈ 1.75 µM) | 1.6 (≈ 1.75 µM) | 100 (≈ 110 µM) | 4.7 | 21.4 |  |  |  |
| CCCC(=O)O[C@H]1/C=C/C=C/C[C@@H](C)OC(=O)C[C@@H](O)[C@H](OC)[C@@H](O[C@@H]2O[C@H](C)[C@@H](O[C@H]3C[C@@](C)(O)[C@@H](OC(=O)CCC)[C@H](C)O3)[C@H](N(C)C)[C@H]2O)[C@@H](CC=O)C[C@H]1C | 1.6 (≈ 1.9 µM) | 1.6 (≈ 1.9 µM) | 50 (≈ 59.4 µM) | 6 | 0.9 |  |  |  |
| CCCC(=O)O[C@H]1[C@H](C)O[C@@H](O[C@H]2[C@H](N(C)C)[C@@H](OC(=O)CCC(=O)O)[C@H](O[C@H]3[C@@H](CC=O)C[C@@H](C)[C@@H](OC(=O)CCC(=O)O)/C=C/C=C/C[C@@H](C)OC(=O)C[C@@H](O)[C@@H]3OC)O[C@@H]2C)C[C@@]1(C)O | 6.3 (≈ 6.48 µM) | 3.1 (≈ 3.19 µM) | 50 (≈ 51.4 µM) | 5.6 | 2.8 |  |  |  |
| CCCC(=O)O[C@H]1[C@H](C)O[C@@H](O[C@H]2[C@H](N(C)C)[C@@H](O)[C@H](O[C@H]3[C@@H](CC=O)C[C@@H](C)[C@@H](OC(=O)CC)/C=C/C=C/C[C@@H](C)OC(=O)C[C@@H](O)[C@@H]3OC)O[C@@H]2C)C[C@@]1(C)O | 1.6 (≈ 1.93 µM) | 0.8 (≈ 0.966 µM) | 50 (≈ 60.4 µM) | 5.8 | 1.7 |  |  |  |
| CCCC(=O)O[C@H]1[C@H](C)O[C@@H](O[C@H]2[C@H](N(C)C)[C@@H](O)[C@H](O[C@H]3[C@@H](CC=O)C[C@@H](C)[C@@H](OC(C)=O)/C=C/C=C/C[C@@H](C)OC(=O)C[C@@H](O)[C@@H]3OC)O[C@@H]2C)C[C@@]1(C)O | 1.6 (≈ 1.97 µM) | 0.4 (≈ 0.491 µM) | 25 (≈ 30.7 µM) | 6.1 | 0.9 |  |  |  |
